Consider three molecules from ChEMBL document CHEMBL3784923, “Azathioprine pharmacokinetics after intravenous, oral, delayed release oral and rectal foam administration” (Gut, 1996).

Data set [1] in a line: Stability in whole blood (unknown origin) using compound stored in ice water slurry. The format is ADME, tissue-based. Particulars: unidentified.
Data set [2] in a line: Tmax in uraemic patient (8 patients) at 100 mg, po. Conditions: human, in vivo.
Data set [3] can be described thus: Volume of distribution at steady state in uraemic patient (15 patients) at 100 mg, iv. Particulars: human, in vivo.
Data set [4] in a line: Stability in plasma (unknown origin) using compound stored in frozen condition. The format is ADME, cell-free. Conditions: unidentified.
The species entered for another data set is Homo sapiens. The data set can be described thus: Toxicity in inflammatory bowel disease patient assessed as induction of leucopenia. The format is organism-based. Conditions: in vivo.
Data set [5] is described as follows: Cmax in uraemic patient (8 patients) at 100 mg, po. Conditions: human, in vivo.
Data set [6] in a line: Oral bioavailability in uraemic patient (8 patients) at 100 mg. Conditions: human, in vivo.
Data set [7] can be described thus: Clearance in uraemic patient (15 patients) at 100 mg, iv. Particulars: human, in vivo.
A short description of data set [8]: Stability of the compound in extracted form in plasma (unknown origin) at room temperature. The format is ADME, cell-free. Particulars: unidentified. An outline of the steps:
(§1)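 6MP in plasma was held at room temperature, both unextracted and after extraction, and measured by HPLC.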

Data set [9] in a line: Stability in plasma (unknown origin) at room temperature. The format is ADME, cell-free. Conditions: unidentified. In a few lines:
as §1

Data set [10] is described as follows: Drug excretion in feces of human treated with Eudragit coated tablets. The format is ADME, tissue-based. Conditions: faeces, po, read-out: Drug excretion.

Each structure is given as a SMILES string.

As to `Cn1cnc([N+](=O)[O-])c1Sc1ncnc2nc[nH]c12` [AZATHIOPRINE], the Stability result is “<= 5 hr” in data set [1] and “<= 1 yr” in data set [4]. Also, the Tmax in [2] was determined as 1.5 h. This molecule registered a Vd in data set [3] of 9.3 L/kg. Besides, the Activity in the data set listed under Homo sapiens is on record as 2%. Besides, the Cmax in data set [5] was found to be 22 ng/mL. The bioavailability in data set [6] came to 41%. The same molecule gave a clearance in data set [7] of 103 mL/min/kg.

As to `Sc1ncnc2nc[nH]c12` [MERCAPTOPURINE ANHYDROUS], the Stability entry is “<= 5 hr” in [1], “<= 1 yr” in data set [4], “<= 30 hr” in [8] and 4 h in data set [9]. For the same molecule, the Activity in the data set listed under Homo sapiens worked out at 2%.

Regarding `Nc1ccc(O)c(C(=O)O)c1` [MESALAMINE], the dose excreted in data set [10] is 25%.

A word on the Tmax: it is the time at which the peak concentration occurs. A word on the Vd: it is a proportionality between amount in the body and measured concentration, not a real space. Higher therefore signals extensive tissue distribution. As a reminder, the Cmax is the highest concentration seen after dosing. By bioavailability is commonly meant dose-corrected exposure relative to a reference, in per cent. Low readings indicate little systemic uptake, high ones much systemic uptake. In general, clearance refers to a measure of how efficiently the substance is removed, as volume per time.
